Measurements: article PMC10652724 (ACS Omega, 2023)

Columns and labels:
[1] = nitrofuran metabolite; cited from earlier work
T. b. gambiense IL1922 = experiment: In vitro trypanocidal activity, bloodstream forms, CellTiter-Glo; assay type: cell-based, Trypanosoma brucei gambiense
[2] = In vitro cytotoxicity, Cell Counting Kit-8; assay type: cell-based; conditions: bovine, MDBK cells (Madin–Darby bovine kidney)
How it was run: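 MDBK cells (1 × 10^4 cells/mL) incubated at 37°C for 72 h with test compound in […] twofold serial dilutions, 100 down to 0.39 μg/mL. Cell Counting Kit-8 added; OD450 read before and after a further 4 h incubation. Done in three replicates. CC50 from nonlinear regression curve fit, reported as mean ± SD.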

T. congolense IL3000 [3] = conditions: T. congolense IL3000 infected mice, cited from earlier work
T. evansi Tansui = experiment: In vitro trypanocidal activity, bloodstream forms, CellTiter-Glo; assay type: cell-based, Trypanosoma evansi
T. b. rhodesiense IL1501 = experiment: as above; assay type: cell-based, Trypanosoma brucei rhodesiense
T. b. brucei GUTat3.1 = experiment: as above; assay type: cell-based, Trypanosoma brucei brucei
T. congolense IL3000 [4] = experiment: as above; assay type: cell-based, Trypanosoma congolense
T. equiperdum IVM-t1 = experiment: as above; assay type: cell-based, Trypanosoma equiperdum

Structure (SMILES) | metabolite present in edible pig tissues [1] [µg/kg] | Selectivity index (SI) (T. b. gambiense IL1922; CC50 of MDBK/IC50 of Tbg IL1922) | IC50 (T. b. gambiense IL1922; Trypanosoma brucei, GAMBIENSE, 72 h, read-out: trypanocidal activity IC50 ± SD) [nM] | CC50 at 72 h [2] [nM] | minimum effective dose (T. congolense IL3000 [3]) [mg/kg] | survival and cure (T. congolense IL3000 [3]; dose ≥30 mg/kg) [%] | Selectivity index (SI) (T. evansi Tansui; CC50 of MDBK/IC50 of Tev Tansui) | IC50 (T. evansi Tansui; Trypanosoma evansi, 72 h, read-out: trypanocidal activity IC50 ± SD) [nM] | Selectivity index (SI) (T. b. rhodesiense IL1501; CC50 of MDBK/IC50 of Tbr IL1501) | IC50 (T. b. rhodesiense IL1501; Trypanosoma brucei, RHODESIENSE, 72 h, read-out: trypanocidal activity IC50 ± SD) [nM] | Selectivity index (SI) (T. b. brucei GUTat3.1; CC50 of MDBK/IC50 of Tbb GuTat3.1) | IC50 (T. b. brucei GUTat3.1; Trypanosoma brucei, 72 h, read-out: trypanocidal activity IC50 ± SD) [nM] | Selectivity index (SI) (T. congolense IL3000 [4]; CC50 of MDBK/IC50 of Tc IL3000) | IC50 (T. congolense IL3000 [4]; Trypanosoma congolense, 72 h, read-out: trypanocidal activity IC50 ± SD) [nM] | Selectivity index (SI) (T. equiperdum IVM-t1; CC50 of MDBK/IC50 of Teq IVM-t1) | IC50 (T. equiperdum IVM-t1; Trypanosoma equiperdum, 72 h, read-out: trypanocidal activity IC50 ± SD) [nM]
NN1CC(=O)NC1=O [1-aminihydantoin, 1-aminohydantoin] | 3 to 8 | – | – | – | – | – | – | – | – | – | – | – | – | – | – | –
O=C1CN(/N=C/c2ccc([N+](=O)[O-])o2)C(=O)N1 [Nitrofurantoin, nitrofurantoin] | – | 39 | 1850 ± 230 | 73000 ± 36200 | 30 | 100 | 44 | 1670 ± 70 | 43 | 1690 ± 200 | 48 | 1510 ± 30 | 174 | 420 ± 50 | 50 | 1450 ± 30
